Results published in ChEMBL document CHEMBL1687913, “Structure-activity relationship, conformational and biological studies of temporin L analogues” (J Med Chem, 2011).
Converted amounts (≈) assume the structure as drawn. Where a SMILES comes first, the peptide text is derived from it.

Columns and labels:
Acinetobacter baumannii = test: Antibacterial activity against Acinetobacter baumannii ATCC 19606 after 18 to 20 hrs by microbroth dilution method; assay type: functional
Method in brief: (§1)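 CLSI microbroth dilution, adapted. Mid-log bacteria, 2 × 10^6 CFU/mL in Mueller-Hinton broth, mixed 1:1 with MH broth holding peptide in serial 2-fold dilutions in 20% ethanol (0.75-48 μM). Incubated 18-20 h at 37 °C; growth read as A600. MIC is the lowest concentration giving 100% growth inhibition.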

Acinetobacter junii = test: Antibacterial activity against […] Acinetobacter junii RT-4 after 18 to 20 hrs by microbroth dilution method; assay type: functional; method in brief: as §1
Enterococcus faecalis = test: Antibacterial activity against Enterococcus faecalis ATCC 29212 after 18 to 20 hrs by microbroth dilution method; assay type: functional; method in brief: as §1
Escherichia coli [1] = test: Antibacterial activity against Escherichia coli ATCC 25922 after 18 to 20 hrs by microbroth dilution method; assay type: functional; method in brief: as §1
Escherichia coli [2] = test: Antibacterial activity against Escherichia coli D21 after 18 to 20 hrs by microbroth dilution method; assay type: functional; method in brief: as §1
Pseudomonas syringae = test: Antibacterial activity against Pseudomonas syringae pv tobaci after 18 to 20 hrs by microbroth dilution method; assay type: functional; method in brief: as §1
Pseudomonas aeruginosa [3] = test: Antibacterial activity against Pseudomonas aeruginosa ATCC 15692 after 18 to 20 hrs by microbroth dilution method; assay type: functional; method in brief: as §1
Pseudomonas aeruginosa [4] = test: Antibacterial activity against Pseudomonas aeruginosa ATCC 27853 after 18 to 20 hrs by microbroth dilution method; assay type: functional; method in brief: as §1
[5] = test system: Yersinia pseudotuberculosis; test: Antibacterial activity against Yersinia pseudotuberculosis YPIII after 18 to 20 hrs by microbroth dilution method; assay type: functional
Method in brief: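 Broth microdilution adapted from CLSI. Mid-log bacteria at 2 × 10^6 CFU/mL in Mueller-Hinton broth were mixed 1:1 with MH broth containing peptide in serial 2-fold dilutions (peptide in 20% ethanol), 0.75-48 μM. Plates were incubated 18-20 h at 37 °C and growth was read as A600. MIC is the concentration giving 100% growth inhibition.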

Priestia megaterium = test: Antibacterial activity against Bacillus megaterium Bm11 after 18 to 20 hrs by microbroth dilution method; assay type: functional; method in brief: as §1
Staphylococcus aureus [6] = test: Antibacterial activity against Staphylococcus aureus ATCC 25923 after 18 to 20 hrs by microbroth dilution method; assay type: functional; method in brief: as §1
Staphylococcus aureus [7] = test: Antibacterial activity against Staphylococcus aureus Cowan I after 18 to 20 hrs by microbroth dilution method; assay type: functional; method in brief: as §1
Staphylococcus capitis = test: Antibacterial activity against Staphylococcus capitis after 18 to 20 hrs by microbroth dilution method; assay type: functional; method in brief: as §1
[8] = test system: Staphylococcus epidermidis; test: Antibacterial activity against Staphylococcus epidermidis ATCC 12228 after 18 to 20 hrs by microbroth dilution method; assay type: functional; method in brief: as §1
Streptococcus pyogenes = test: Antibacterial activity against Streptococcus pyogenes ATCC 21547 after 18 to 20 hrs by microbroth dilution method; assay type: functional; method in brief: as §1
Candida albicans = test: Antifungal activity against Candida albicans ATCC 10231 after 18 to 20 hrs by microbroth dilution method; assay type: functional
Method in brief: (§2)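 Yeasts tested by adapted CLSI microbroth dilution in Winge medium. Peptide given in serial 2-fold dilutions (0.75-48 μM, made in 20% ethanol). Incubation 18-20 h at 30 °C, read at A600. MIC taken as the concentration giving complete (100%) growth inhibition.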

[9] = test system: Schizosaccharomyces pombe; test: Antifungal activity against Schizosaccharomyces pombe after 18 to 20 hrs by microbroth dilution method; assay type: functional; method in brief: as §2
Saccharomyces cerevisiae = test: Antifungal activity against Saccharomyces cerevisiae after 18 to 20 hrs by microbroth dilution method; assay type: functional; method in brief: as §2
[10] = Toxicity in human erythrocytes assessed as hemolysis at 24 uM after 40 mins; assay type: cell-based, Erythrocyte; conditions: read-out: Activity
Method in brief: (§3)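 Human red blood cells suspended in 0.9% (w/v) NaCl and incubated 40 min at 37 °C with gentle mixing with serial 2-fold peptide dilutions (peptide predissolved in 20% ethanol). Spun 5 min at 900g; supernatant read at 415 nm. Cells lysed in distilled water set the 100% lysis reference.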

[11] = Toxicity in human erythrocytes assessed as hemolysis at 12 uM after 40 mins; assay type: cell-based, Erythrocyte; conditions: read-out: Activity; method in brief: as §3
[12] = Toxicity in human erythrocytes assessed as hemolysis at 6 uM after 40 mins; assay type: cell-based, Erythrocyte; conditions: read-out: Activity; method in brief: as §3
[13] = Toxicity in human erythrocytes assessed as hemolysis at 3 uM after 40 mins; assay type: cell-based, Erythrocyte; conditions: read-out: Activity; method in brief: as §3
[14] = Toxicity in human erythrocytes assessed as hemolysis at 1.5 uM after 40 mins; assay type: cell-based, Erythrocyte; conditions: read-out: Activity; method in brief: as §3

Structure (SMILES)	MIC (Acinetobacter baumannii) [µM]	MIC (Acinetobacter junii) [µM]	MIC (Enterococcus faecalis) [µM]	MIC (Escherichia coli [1]) [µM]	MIC (Escherichia coli [2]) [µM]	MIC (Pseudomonas syringae) [µM]	MIC (Pseudomonas aeruginosa [3]) [µM]	MIC [5] [µM]	MIC (Priestia megaterium) [µM]	MIC (Staphylococcus aureus [6]) [µM]	MIC (Staphylococcus aureus [7]) [µM]	MIC (Staphylococcus capitis) [µM]	MIC [8] [µM]	MIC (Streptococcus pyogenes) [µM]	MIC (Candida albicans) [µM]	MIC [9] [µM]	hemolysis at 40 min, 24 µM [10] [%]	hemolysis at 40 min, 12 µM [11] [%]	hemolysis at 40 min, 6 µM [12] [%]	hemolysis at 40 min, 3 µM [13] [%]	also measured
CC[C@H](C)[C@H](NC(=O)[C@H](CCCNC(=N)N)NC(=O)[C@@H]1CCCN1C(=O)[C@H](CC(C)C)NC(=O)[C@H](Cc1ccccc1)NC(=O)[C@H](CCCCN)NC(=O)[C@H](CO)NC(=O)[C@H](Cc1ccccc1)NC(=O)[C@H](Cc1c[nH]c2ccccc12)NC(=O)[C@@H]1CCCN1C(=O)[C@@H](NC(=O)[C@@H](N)Cc1ccccc1)C(C)C)C(=O)N[C@@H](CC(C)C)C(N)=O	48 (≈ 79.2 µg/mL)	12 (≈ 19.8 µg/mL)	48 (≈ 79.2 µg/mL)	48 (≈ 79.2 µg/mL)	24 (≈ 39.6 µg/mL)	24 (≈ 39.6 µg/mL)	> 48	24 (≈ 39.6 µg/mL)	3 (≈ 4.95 µg/mL)	24 (≈ 39.6 µg/mL)	24 (≈ 39.6 µg/mL)	12 (≈ 19.8 µg/mL)	12 (≈ 19.8 µg/mL)	12 (≈ 19.8 µg/mL)	12 (≈ 19.8 µg/mL)	12 (≈ 19.8 µg/mL)	5	5	4.5	2	MIC (Pseudomonas aeruginosa [4]): > 48 µM; MIC (Saccharomyces cerevisiae): 12 µM (≈ 19.8 µg/mL); hemolysis at 40 min, 1.5 µM [14]: 2%
CC[C@@H](C)[C@@H](NC(=O)[C@H](N)CC(C)C)C(=O)N[C@H](CCCNC(=N)N)C(=O)NCC(=O)N[C@H](CC(C)C)C(=O)N[C@H](Cc1ccccc1)C(=O)N[C@H](CCCCN)C(=O)N[C@H](CO)C(=O)N[C@H](Cc1ccccc1)C(=O)N[C@H](Cc1c[nH]c2ccccc12)C(=O)N[C@H](CCC(N)=O)C(=O)N[C@@H](C(=O)N[C@H](Cc1ccccc1)C(N)=O)C(C)C [listing 1 of 2 here]	6 (≈ 9.84 µg/mL)	6 (≈ 9.84 µg/mL)	12 (≈ 19.7 µg/mL)	12 (≈ 19.7 µg/mL)	12 (≈ 19.7 µg/mL)	6 (≈ 9.84 µg/mL)	> 48	24 (≈ 39.4 µg/mL)	1.5 (≈ 2.46 µg/mL)	12 (≈ 19.7 µg/mL)	3 (≈ 4.92 µg/mL)	6 (≈ 9.84 µg/mL)	6 (≈ 9.84 µg/mL)	6 (≈ 9.84 µg/mL)	12 (≈ 19.7 µg/mL)	1.5 (≈ 2.46 µg/mL)					MIC (Pseudomonas aeruginosa [4]): > 48 µM; MIC (Saccharomyces cerevisiae): > 48 µM
CC[C@@H](C)[C@@H](NC(=O)[C@H](N)CC(C)C)C(=O)N[C@H](CCCNC(=N)N)C(=O)NCC(=O)N[C@H](CC(C)C)C(=O)N[C@H](Cc1ccccc1)C(=O)N[C@H](CCCCN)C(=O)N[C@H](CO)C(=O)N[C@H](Cc1ccccc1)C(=O)N[C@H](Cc1c[nH]c2ccccc12)C(=O)N[C@H](CCC(N)=O)C(=O)N[C@@H](C(=O)N[C@H](Cc1ccccc1)C(N)=O)C(C)C [listing 2 of 2 here]																	81	49	15	6	hemolysis at 40 min, 1.5 µM [14]: 1%
CC[C@H](C)[C@H](NC(=O)[C@H](CCCNC(=N)N)NC(=O)[C@H](CC(C)C)NC(=O)[C@H](CC(C)C)NC(=O)[C@H](Cc1ccccc1)NC(=O)[C@H](CCCCN)NC(=O)[C@H](CO)NC(=O)[C@H](Cc1ccccc1)NC(=O)[C@H](Cc1c[nH]c2ccccc12)NC(=O)[C@H](CCC(N)=O)NC(=O)[C@@H](NC(=O)[C@@H](N)Cc1ccccc1)C(C)C)C(=O)N[C@@H](CC(C)C)C(N)=O (H-FVQWFSKFLLRIL-NH2)	48 (≈ 81.4 µg/mL)	> 48	48 (≈ 81.4 µg/mL)	> 48	48 (≈ 81.4 µg/mL)	> 48	> 48	6 (≈ 10.2 µg/mL)	48 (≈ 81.4 µg/mL)	48 (≈ 81.4 µg/mL)	48 (≈ 81.4 µg/mL)	> 48	3 (≈ 5.09 µg/mL)	6 (≈ 10.2 µg/mL)	> 48	6 (≈ 10.2 µg/mL)	83	80	80	78	MIC (Pseudomonas aeruginosa [4]): > 48 µM; hemolysis at 40 min, 1.5 µM [14]: 69%
CC[C@H](C)[C@H](NC(=O)[C@H](CCCNC(=N)N)NC(=O)CNC(=O)[C@H](CC(C)C)NC(=O)[C@H](Cc1ccccc1)NC(=O)[C@H](CCCCN)NC(=O)[C@H](CO)NC(=O)[C@H](Cc1ccccc1)NC(=O)[C@H](Cc1c[nH]c2ccccc12)NC(=O)[C@@H]1CCCN1C(=O)[C@H](CC(C)C)NC(=O)[C@@H](N)Cc1ccccc1)C(=O)N[C@@H](CC(C)C)C(N)=O (H-FLPWFSKFLGRIL-NH2)	12 (≈ 19.5 µg/mL)	12 (≈ 19.5 µg/mL)	12 (≈ 19.5 µg/mL)	12 (≈ 19.5 µg/mL)	24 (≈ 39 µg/mL)	12 (≈ 19.5 µg/mL)	> 48	6 (≈ 9.74 µg/mL)	3 (≈ 4.87 µg/mL)	3 (≈ 4.87 µg/mL)	3 (≈ 4.87 µg/mL)	3 (≈ 4.87 µg/mL)	3 (≈ 4.87 µg/mL)	6 (≈ 9.74 µg/mL)	12 (≈ 19.5 µg/mL)	6 (≈ 9.74 µg/mL)	93	64	19	9	MIC (Saccharomyces cerevisiae): 12 µM (≈ 19.5 µg/mL); hemolysis at 40 min, 1.5 µM [14]: 4%
